These results are taken from PMC7106177 (International Immunopharmacology, 2004).

Values after ≈ are worked out from the molar mass of the structure shown.

Common to all, as to format: cell-based, human
The test system of one data set is HFL-1 cells. As to the kind of experiment: cytotoxicity by LDH assay. Conditions: calculated from LDH assay data; for CC30 (cytotoxicity), IL-8 condition: HFL-1, TNF-α stimuli for 24 h; for CC30 (cytotoxicity), eotaxin 1 condition: HFL-1, TNF-α/IL-4 stimuli for 48 h. In a few lines: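 LDH leakage is measured in supernatants from the same HFL-1 cultures under both stimulation conditions: TNF-α 10 ng/ml for 24 h, or TNF-α plus IL-4 20 U/ml for 48 h. Test compound is in 1% FBS medium, and final EtOH or DMSO is mostly below 0.1%. LDH is read with a commercial LDH cytotoxicity kit.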

Data set [1] has as its system IL-8 production in HFL-1 cells. As to the kind of experiment: IL-8 production by TNF-α-stimulated HFL-1 cells. The following applies: for IL-8 production reduced to (% of stimulated control): 1000 μg/ml, P<0.001; for IL-8 production reduced to (% of stimulated control) / concentration at which significant inhibition of IL-8 production was observed: TNF-α 24 h; for concentration at which significant inhibition of IL-8 production was observed: P<0.01. In outline: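 HFL-1 fetal lung fibroblasts are grown in Ham's F-12 with 15% heat-inactivated FBS on collagen, then seeded at 5×10^4 cells/well and adhered overnight. Test compound is added in 1% FBS medium, with vehicle controls, followed by TNF-α 10 ng/ml for 24 h at 37 °C. Supernatant IL-8 is measured by sandwich ELISA, at least in duplicate. Data are mean±S.D. of three experiments, analysed by Student's t-test, with IC50 calculated from the ELISA data.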

Another data set relates to IL-8 mRNA in HFL-1 cells. As to the kind of experiment: RT-PCR analysis of IL-8 mRNA expression. The following applies: TNF-α-stimulated HFL-1.
The subject of data set [2] is eotaxin 1 production in HFL-1 cells. As to the kind of experiment: eotaxin 1 production by TNF-α plus IL-4-stimulated HFL-1 cells. Conditions: HFL-1, TNF-α/IL-4 stimuli for 48 h; calculated from ELISA data. In outline: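 Collagen-plated HFL-1 cells are seeded at 5×10^4/well and adhered overnight. Test compound in 1% FBS medium, or vehicle, is added, and the cells are then stimulated with TNF-α 10 ng/ml plus IL-4 20 U/ml for 48 h at 37 °C. Eotaxin 1 in the supernatant is quantified by sandwich ELISA, with samples at least in duplicate. Values are mean±S.D. of three independent experiments, compared by t-test, and IC50 is derived from the ELISA data.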

Data set [3] relates to eotaxin 1 mRNA in HFL-1 cells. As to the kind of experiment: RT-PCR analysis of eotaxin 1 mRNA expression. Conditions: TNF-α plus IL-4-stimulated HFL-1.

For the molecule `CC1(C)[C@@H](O[C@H]2O[C@H](C(=O)O)[C@@H](O)[C@H](O)[C@H]2O[C@@H]2O[C@H](C(=O)O)[C@@H](O)[C@H](O)[C@H]2O)CC[C@]2(C)[C@H]3C(=O)C=C4[C@@H]5C[C@@](C)(C(=O)O)CC[C@]5(C)CC[C@@]4(C)[C@]3(C)CC[C@@H]12` [18α-GL, glycyrrhizin], in the data set on HFL-1 cells, the “CC30 (cytotoxicity), IL-8 condition” value was 330 µg/mL (≈ 401 µM) and the “CC30 (cytotoxicity), eotaxin 1 condition” value is over 1000 µg/mL. In data set [1], the “IL-8 production reduced to (% of stimulated control)” value is 25% and the “concentration at which significant inhibition of IL-8 production was observed” value is recorded as “more than 300 μg/ml”. Moreover, in the data set on IL-8 mRNA in HFL-1 cells, the “effect on IL-8 mRNA expression” value is “did not indicate significant effect”. In addition, the “Eotaxin 1 IC50” value in data set [2] was 25 µg/mL.
With `CC1(C)[C@@H](O[C@H]2O[C@H](C(=O)O)[C@@H](O)[C@H](O)[C@H]2O[C@@H]2O[C@H](C(=O)O)[C@@H](O)[C@H](O)[C@H]2O)CC[C@]2(C)[C@H]3C(=O)C=C4[C@@H]5C[C@@](C)(C(=O)O)CC[C@]5(C)CC[C@@]4(C)[C@]3(C)CC[C@@H]12` [18β-GL, glycyrrhizin], the “effect on eotaxin 1 mRNA expression” value in data set [3] was “did not inhibit it at the same doses”. Moreover, in the data set on HFL-1 cells, the “CC30 (cytotoxicity), IL-8 condition” value is over 1000 µg/mL and the “CC30 (cytotoxicity), eotaxin 1 condition” value is over 1000 µg/mL. Further, in data set [1], the “IL-8 production reduced to (% of stimulated control)” value came to 25% and the “concentration at which significant inhibition of IL-8 production was observed” value is listed as “more than 300 μg/ml”. Also, in data set [1] (HFL-1, TNF-α stimuli for 24 h, calculated from ELISA data), the “IL-8 IC50” value was 370 µg/mL. In addition, the “Eotaxin 1 IC50” value in data set [2] is over 300 µg/mL.
With `CC1(C)[C@@H](O[C@H]2O[C@H](C(=O)O)[C@@H](O)[C@H](O)[C@H]2O[C@@H]2O[C@H](C(=O)O)[C@@H](O)[C@H](O)[C@H]2O)CC[C@]2(C)[C@H]3C(=O)C=C4[C@@H]5C[C@@](C)(C(=O)O)CC[C@]5(C)CC[C@@]4(C)[C@]3(C)CC[C@@H]12` [GL, Glycyrrhizin], the “doses needed to inhibit IL-8 and eotaxin 1 production” value in data set [1] (IL-8 and eotaxin 1 production, HFL-1) is about 1 mg/mL.
